Cneo AK release = causes C. neoformans cell lysis; 0.2% of 360,000 active; adenylate kinase release luminescence, 4 h; normalised: neutral wells 0, clomiphene wells 100; lysis activity, % at 15 µM;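 active means mean lysis activity across replicates of at least 80%, whatever share of replicates individually reach that level; inactive means mean lysis activity below 80%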
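Schedule: static 4 h at 37 °C with compound, 1 h detection; system: C. neoformans cells; benchmarks: Clomiphene as positive control; buffer or medium: fresh YPD medium; measure: luminescence rise reflecting yeast cell lysis; measured by: luminescent adenylate kinase detection reagent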
PglD DTNB = PglD (C. jejuni) enzyme inhibition; purified PglD enzyme, DTNB colorimetric CoA detection; inhibition, % at 12.5 µM; 0.098% of 360,000 active; AID 602405; in the data active means inhibition above about 16%, passing the limit was not always enough
CAL PDZ FP-1 = human CAL PDZ-peptide interaction inhibition; purified CAL PDZ, TMR-peptide fluorescence polarization, 1 h; inhibition, % at 20 µM; 0.02% of 330,000 active; Q9HD26;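 active means highest replicate inhibition of at least 40%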
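Material – purified CerCALP PDZ construct · Detection – FP readout, S and P plane fluorescence · Measure – percent inhibition from loss of millipolarization · Controls – unlabelled peptide for full inhibition, DMSO wells as neutral · Probe or stimulus – TMR-labelled reporter peptide T*-PRC34 bound in PDZ groove · Times – 1 h at RT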
CAL PDZ FP-2 = blocks peptide binding to the human CAL PDZ domain. 0.92% of 300,000 active. inhibition, % at 24.9 µM. Q9HD26. purified CAL PDZ, TMR-peptide fluorescence polarization, 1 h. AID 602252;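 active means mean inhibition of at least 30% with at least half of replicates also reaching 30%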
miR-122 sensor = blocks miR-122 activity in Huh7 sensor cells; Huh7 miR-122 Renilla luciferase sensor, 48 h; neutral wells = 0, positive control = 100; activation (reporter increase), % at 12.5 µM; 0.3% of 340,000 active;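 active means mean replicate activation score at least 90 and every replicate individually at or above 90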;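 further: higher luciferase means less miR-122 activity so hits act as miR-122 inhibitors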
Large screens that a line does not name were inactive. Sampled rows, rich in hits. Any-hit rate of the full collection: about 1.1%.

C[C@@H]1CCCCO[C@H](CN(C)C(=O)Nc2ccc(C(F)(F)F)cc2)[C@@H](C)CN([C@@H](C)CO)C(=O)c2cc(NC(=O)C3CCCCC3)ccc2O1	none (no result: CAL PDZ FP-1, CAL PDZ FP-2)
O=c1[nH]c(=O)n(C2CCCCCC2)c(O)c1C=NCc1ccc(F)cc1	CAL PDZ FP-2 34
Cc1ccc2c(C)c(C(=O)Nc3ccc(S(=O)(=O)Nc4onc(C)c4C)cc3)oc2c1	none
CCC(=O)N1CN(S(=O)(=O)c2ccc(C)cc2)CC1C (stereo unspecified)	CAL PDZ FP-2 42
O=C1NC2(CCCCCC2)N=C1c1ccc(F)cc1	CAL PDZ FP-2 66
COc1cc(/C=N/Nc2nc(N3CCCC3)nc(N3CCCC3)n2)ccc1O	none
C[N+](C)(CC#N)C/C=C\c1ccccc1	CAL PDZ FP-2 76 (no result: Cneo AK release, PglD DTNB, miR-122 sensor)
C[C@@H]1CCCCO[C@@H](CN(C)S(=O)(=O)c2cn(C)cn2)[C@@H](C)CN([C@@H](C)CO)C(=O)c2cc(NC(=O)Cc3ccccc3)ccc2O1	none (no result: CAL PDZ FP-1, CAL PDZ FP-2)
COC(=O)c1cc(S(=O)(=O)Nc2ccsc2C(=O)OC)oc1C	CAL PDZ FP-2 33
CC1CCCCN1C(=O)c1cccc(NC(=O)c2ccccc2)c1 (stereo unspecified)	CAL PDZ FP-2 76 (no result: Cneo AK release, PglD DTNB, miR-122 sensor)
CCC1CCC2(CC1)NC(=O)N(CC(=O)NCc1ccc(Cl)cc1)C2=O (stereo unspecified)	none
COc1ccc(OC)c(C(=O)COC(=O)c2cccnc2SC)c1	CAL PDZ FP-2 35
Cc1ccc(NC(=O)C(c2ccc(Cl)cc2)N2CCOCC2)cc1 (stereo unspecified)	CAL PDZ FP-2 43 (no result: Cneo AK release, PglD DTNB, miR-122 sensor)
O=S(=O)(c1ccc2c(c1)CCN2)N1CCOCC1	none (no result: miR-122 sensor)
CNC[C@@H]1Oc2ccc(NC(=O)Nc3cccc4ccccc34)cc2CC(=O)N([C@@H](C)CO)C[C@H]1C	none (no result: CAL PDZ FP-1, CAL PDZ FP-2)
CC(C)C(=O)N1CCN(c2ccccc2NC(=O)c2cccc3ccccc23)CC1	CAL PDZ FP-2 47
COC(=O)c1c(C)nc2nonc2c1N	CAL PDZ FP-2 172 (no result: Cneo AK release, PglD DTNB, miR-122 sensor)
COCCn1c(SCC(=O)NCc2ccc3c(c2)OCO3)nnc1-c1c[nH]c2ccccc12	CAL PDZ FP-2 64
COc1ccccc1C(=O)Nc1ccc(C(=O)O)cc1	none (no result: CAL PDZ FP-1)
Cc1ccc(S(=O)(=O)Nc2ccc3c(c2)C(=O)N([C@H](C)CO)C[C@H](C)[C@H](CN(C)S(=O)(=O)c2ccc(C)cc2)OCCCC[C@H](C)O3)cc1	none (no result: CAL PDZ FP-1, CAL PDZ FP-2)
CCOCCn1c(=O)c2c(nc3n2CCN3c2ccc(C)cc2)n(C)c1=O	CAL PDZ FP-2 77
O=C(COC(=O)c1ccc([N+](=O)[O-])s1)NCCc1ccccc1	none (no result: CAL PDZ FP-2)
C[C@@H]1CN([C@@H](C)CO)S(=O)(=O)c2ccc(Br)cc2O[C@@H]1CN(C)C(=O)c1cnccn1	none (no result: CAL PDZ FP-1, CAL PDZ FP-2)
C[C@@H]1CN([C@H](C)CO)C(=O)Cc2cc(NS(C)(=O)=O)ccc2O[C@H]1CN(C)C(=O)Nc1cccc2ccccc12	none (no result: CAL PDZ FP-1, CAL PDZ FP-2)
O=C(CNC(=O)c1ccc(Br)o1)Nc1ccc(N2CCCCCC2)cc1	none
CN1C(=O)c2cc(NS(=O)(=O)c3cccc(F)c3)ccc2OC[C@H]2O[C@@H](CC(=O)N3CCc4ccccc4C3)CC[C@@H]21	none (no result: Cneo AK release, CAL PDZ FP-1, CAL PDZ FP-2)
CCC(=O)Nc1ccc2c(c1)C(=O)N(C)C[C@H](OC)[C@H](C)CN(Cc1ccccn1)[C@H](C)CO2	none (no result: CAL PDZ FP-1, CAL PDZ FP-2)
COC(=O)c1c(NC(=O)CS(=O)(=O)c2ccccc2)sc(C)c1C	CAL PDZ FP-2 45 (no result: Cneo AK release, PglD DTNB, miR-122 sensor)
CN(C(=O)c1cccc(NC(=O)Cc2ccc([N+](=O)[O-])cc2)c1)C1CCCC1	none
CC=Cc1ccc2n(c1=O)C[C@H]1[C@H](CO)[C@@H](C(=O)N3CCc4ccccc4C3)N(C(=O)CC)[C@@H]21 (mixture of isomers)	none (no result: CAL PDZ FP-1, CAL PDZ FP-2)
CC(=O)N1[C@@H]2c3ccc(C4=CCCC4)c(=O)n3C[C@H]1[C@H](CO)[C@H]2C(=O)NCc1ccccc1	none (no result: CAL PDZ FP-1, CAL PDZ FP-2)
O=C(CSc1nncs1)Nc1cc(S(=O)(=O)N2CCOCC2)ccc1N1CCCC1	none (no result: Cneo AK release, PglD DTNB)
Cc1ccc(S(=O)(=O)N2CCCN(C(=O)CNC(=O)c3cccc(C)c3)CC2)cc1	none (no result: Cneo AK release, PglD DTNB, miR-122 sensor)
COc1ccc(Cl)cc1N(CC(=O)N(C)C)S(=O)(=O)c1ccc(C)c([N+](=O)[O-])c1	miR-122 sensor 101 (no result: CAL PDZ FP-2)
CS(=O)(=O)Nc1ccc2c(c1)[C@H]1C[C@H](CC(=O)N3CCCCC3)O[C@@H](CO)[C@H]1O2	none (no result: CAL PDZ FP-1, CAL PDZ FP-2)
CCOc1cc(-c2nc(C)c(C(C)=O)n2O)ccc1OCC(=O)Nc1ccccc1	CAL PDZ FP-2 38
COc1cccc(-c2cnc(C(O)c3ccccc3)[nH]2)c1 (stereo unspecified)	none (no result: CAL PDZ FP-1, CAL PDZ FP-2)
COc1ccc(S(=O)(=O)Nc2ccc3c(c2)C(=O)N([C@@H](C)CO)C[C@@H](C)[C@H](CN(C)C(=O)Nc2ccccc2)O3)cc1	none (no result: CAL PDZ FP-1, CAL PDZ FP-2)
CC(=O)N1[C@H](CO)[C@H](c2ccc(-c3ccccc3)cc2)[C@@H]1CNC(=O)C1CC1	Cneo AK release 105 (no result: CAL PDZ FP-1, CAL PDZ FP-2)
CS(=O)(=O)N1CCc2cc(NC(=O)c3ccc(Cl)cc3Cl)ccc21	none (no result: Cneo AK release, PglD DTNB, miR-122 sensor)
COc1ccc(S(=O)(=O)N2CCOCC2)cc1C(=O)NCC(c1ccccc1)c1ccccc1	CAL PDZ FP-2 42
COc1ccc(CCn2c(C)cc(C(=O)CN3C(=O)C(=O)N(C4CCCC4)C3=O)c2C)cc1OC	none (no result: miR-122 sensor)
C[C@@H]1CCCCO[C@@H](CN(C)C(=O)c2ccncc2)[C@H](C)CN([C@H](C)CO)C(=O)c2cc(NC(=O)Cc3ccccc3)ccc2O1	none (no result: CAL PDZ FP-1, CAL PDZ FP-2)
COc1cc2oc3ccccc3c2cc1N(CC(=O)N(C)C)S(=O)(=O)c1ccccc1	miR-122 sensor 114
C[C@H](CO)N1C[C@H](C)[C@@H](CN(C)C(=O)Nc2ccc3c(c2)OCO3)Oc2ccc(NS(=O)(=O)c3cccs3)cc2C1=O	Cneo AK release 100 (no result: CAL PDZ FP-1, CAL PDZ FP-2)
CC(=O)Nc1cc(-c2ccccc2F)cn2c(-c3ccccc3)cnc12	none (no result: CAL PDZ FP-1, CAL PDZ FP-2)
CC(C)NC(=O)N(C)C[C@H]1Oc2ccc(NC(=O)NC3CCCCC3)cc2C(=O)N([C@@H](C)CO)C[C@@H]1C	none (no result: CAL PDZ FP-1, CAL PDZ FP-2)
COc1ccccc1CNC(=O)COC(=O)CC1CC2CCC1C2 (stereo unspecified)	CAL PDZ FP-2 80 (no result: miR-122 sensor)
COc1ccc(S(=O)(=O)Nc2cccc(C)c2C)c2cccnc12	none (no result: miR-122 sensor)
Cc1ccc(Nc2nc3ccc(Cl)cc3n3cnnc23)cc1F	none
COc1cccc(C(O)c2ncc(-c3cccc(F)c3)[nH]2)c1 (stereo unspecified)	miR-122 sensor 114 (no result: CAL PDZ FP-1, CAL PDZ FP-2)
CCOc1cc(-c2nc(C)c(C(C)=O)n2O)ccc1OCC(=O)Nc1ccc(F)cc1	none (no result: Cneo AK release, PglD DTNB, CAL PDZ FP-2, miR-122 sensor)
COc1ccc(NC(=O)CN2CCN(S(=O)(=O)c3ccc(C(C)C)cc3)CC2)cc1OC	Cneo AK release 130
Cc1cc(-c2nnc(SCC(=O)Nc3cccc(Cl)c3)n2N)n[nH]1	none
O=C(Nc1cnccn1)Nc1ccccc1F	CAL PDZ FP-2 52
